Among the data in ChEMBL document CHEMBL1649417, “α,β-Unsaturated carbonyl system of chalcone-based derivatives is responsible for broad inhibition of proteasomal activity and preferential killing of human papilloma virus (HPV) positive cervical cancer cells” (J Med Chem, 2011) are IC50, inhibition and Activity values, retold here.

Usually IC50 stands for the concentration at which inhibition is half-maximal. High values mean a need for much substance, low ones inhibition by little substance.

Activity calls are given as the source filed them. The calls are words filed in the database; no cut-off is given here.

The subject of data set [1] is HeLa. Description: Cytotoxicity against HPV18 transformed human HeLa cells after 48 hrs by XTT assay. In kind it is functional, cell-based. The gist of the method:
(§1)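 ATCC lines grown in DMEM with 10% FBS, penicillin/streptomycin, 5% CO2; 1,000 cells/well exposed to compound (HeLa and CaSki tested over 100 to 0.01 µM). After treatment, XTT labeling mixture for 4 h, absorbance at 450 nm. Triplicate runs; IC50 is the average of three independent determinations.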
Background: Formazan colour is commonly taken as a measure of viable cells.

The subject of the next data set is CaSki (Homo sapiens). As to the kind of experiment: Cytotoxicity against CaSki transformed human cervical carcinoma cells after 48 hrs by XTT assay.
The subject of data set [2] is HeLa. As to the kind of experiment: Inhibition of proteasome activity in human HeLa cells assessed as induction of ubiquitinG76V-FL reporter level at 1 uM after 8 hrs by luciferase assay. Put shortly: (§2)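 HeLa transiently transfected with Ub(G76V)4-FL or CMV-FL control, replated 24 h later at 1×10^4 cells/well, drug added after 18 h attachment. Luciferase measured in cell lysate, RLU expressed as % of control; SE from three independent experiments.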

The subject of data set [3] is HeLa. Description: Inhibition of proteasome activity in human HeLa cells assessed as induction of ubiquitinG76V-FL reporter level at 5 nM after 8 hrs by luciferase assay. The following applies: 1 µM, in the assay text read “at 1 µM” for “at 5 nM”. Put shortly: as §2
The subject of data set [4] is HeLa. Description: Increase of polyubiquitinated accumulation in human HeLa cells at 10 uM after 8 hrs by immunoblotting. Type of data set: functional, cell-based. The gist of the method: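 HeLa cells treated 8 h with or without compound, then lysates immunoblotted for poly-ubiquitinated proteins; β-actin antibody to confirm equal loading; bortezomib positive control.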

Data set [5] is described as follows: Inhibition of chymotrypsin-like activity of 20S proteasome isolated from human LCL after 30 mins by fluorimetric analysis. Put shortly:
(§3)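 Semipurified proteasome from lymphoblastoid cells: glass-bead lysis in Tris pH 7.5/MgCl2/DTT/2 mM ATP/sucrose buffer, differential and 100,000g ultracentrifugation. Preincubated with inhibitor 30 min at 37°C, then 45 min at 37°C with Suc-LLVY-AMC (chymotrypsin-like), Boc-LRR-AMC (trypsin-like) or Ac-YVAD-AMC (caspase/PGPH-like) in 50 mM Tris pH 7.5, 5 mM MgCl2, 1 mM DTT. Quenched with 1% SDS; ex 380/em 440 nm; percent inhibition versus untreated.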

A short description of data set [6]: Inhibition of trypsin-like activity of 20S proteasome isolated from human LCL after 30 mins by fluorimetric analysis. Put shortly: as §3
Data set [7] is described as follows: Inhibition of PGPH-like activity of 20S proteasome isolated from human LCL after 30 mins by fluorimetric analysis. Put shortly:
as §3

The target of data set [8] is Cathepsin D (Homo sapiens) (UniProt P07339). Description: Inhibition of cathepsin D up to 50 uM by fluorometric analysis.
Sequence of Cathepsin D (Homo sapiens) (P07339 65-162 limits assumed): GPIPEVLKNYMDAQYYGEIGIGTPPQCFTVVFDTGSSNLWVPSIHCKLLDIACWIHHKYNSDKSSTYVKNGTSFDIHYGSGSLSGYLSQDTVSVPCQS
Sequence of Cathepsin D (Homo sapiens) (P07339 169-412 limits assumed): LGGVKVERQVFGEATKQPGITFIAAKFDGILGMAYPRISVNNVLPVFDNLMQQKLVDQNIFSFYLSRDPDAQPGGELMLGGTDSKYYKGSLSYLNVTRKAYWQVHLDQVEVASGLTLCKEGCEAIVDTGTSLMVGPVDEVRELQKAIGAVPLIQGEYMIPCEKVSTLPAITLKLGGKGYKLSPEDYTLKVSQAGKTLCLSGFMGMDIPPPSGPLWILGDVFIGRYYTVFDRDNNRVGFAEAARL
Data set [9] is described as follows: Inhibition of calpain up to 50 uM by fluorometric analysis.
A further data set relates to SiHa. Description: Cytotoxicity against HPV16 transformed human SiHa cells after 48 hrs by XTT assay. In kind it is functional, cell-based. The gist of the method: as §1
Another data set relates to ME-180. Description: Cytotoxicity against HPV58 transformed human ME180 cells after 48 hrs by XTT assay. Type of data set: functional, cell-based. Put shortly: as §1
A short description of data set [10]: Cytotoxicity against human keratinocytes assessed as effect on cell viability at 1.6 to 25 uM after 48 hrs by XTT assay. Type of data set: cell-based. Particulars: keratinocyte. Put shortly:
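Primary keratinocytes cultured in defined Keratinocyte-SFM, treated 48 h at the indicated concentrations, 1,000 cells/well. XTT reagent for 4 h, absorbance at 450 nm; viability plotted as fraction of untreated control cultures; triplicate.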

For the molecule `N=C(N)NCCC[C@H](NC(=O)N1C/C(=C\c2ccc(Cl)c(Cl)c2)C(=O)/C(=C/c2ccc(Cl)c(Cl)c2)C1)C(=O)N[C@@H](CCCCN)C(=O)O`, the IC50 with HeLa [1] and with CaSki (Homo sapiens) was above 50 µM throughout.
Regarding `CC(C)C[C@H](NC(=O)[C@H](Cc1ccccc1)NC(=O)c1cnccn1)B(O)O`, the inhibition result with HeLa [2] and in the data set with HeLa [3] was “Active” each time.
Regarding `O=C(O)CC[C@H](NC(=O)N1C/C(=C\c2ccc(Cl)c(Cl)c2)C(=O)/C(=C/c2ccc(Cl)c(Cl)c2)C1)C(=O)O`, the IC50 in the data set on HeLa [1] and with CaSki (Homo sapiens) was above 50 µM in each case. The outcome in the data set with HeLa [4] was inactive.
On to `O=C1/C(=C/c2ccc(Cl)c(Cl)c2)CN(C(=O)N[C@@H](Cc2ccccc2)C(=O)N[C@@H](Cc2ccc(O)cc2)C(=O)O)C/C1=C\c1ccc(Cl)c(Cl)c1`, for which the IC50 in the data set with HeLa [1] and in the data set with CaSki (Homo sapiens) was above 50 µM each time.
Turning to `NCCCC[C@H](NC(=O)N1C/C(=C\c2ccc(Cl)c(Cl)c2)C(=O)/C(=C/c2ccc(Cl)c(Cl)c2)C1)C(=O)O`, the IC50 with HeLa [1] and in the data set with CaSki (Homo sapiens) was above 50 µM throughout.
Take `O=C(O)CC[C@H](NC(=O)N1C/C(=C\c2ccc(Cl)c(Cl)c2)C(=O)/C(=C/c2ccc(Cl)c(Cl)c2)C1)C(=O)N[C@@H](CC(=O)O)C(=O)O`: the IC50 in the data set with HeLa [1] and in the data set on CaSki (Homo sapiens) was above 50 µM throughout.
Turning to `CN1C/C(=C\c2ccc(B(O)O)cc2)C(=O)/C(=C/c2ccc(B(O)O)cc2)C1`, the values for the IC50 with HeLa [1] and with CaSki (Homo sapiens) were 8 µM and 9 µM, respectively.
`N=C(N)NCCC[C@H](NC(=O)[C@H](CCCCN)NC(=O)N1C/C(=C\c2ccc(Cl)c(Cl)c2)C(=O)/C(=C/c2ccc(Cl)c(Cl)c2)C1)C(=O)O`: the IC50 with HeLa [1] and in the data set on CaSki (Homo sapiens) was above 50 µM throughout.
On to `CC(C)C[C@H](NC(=O)N1C/C(=C\c2ccc(Cl)c(Cl)c2)C(=O)/C(=C/c2ccc(Cl)c(Cl)c2)C1)C(=O)O`, for which the 50% inhibitory concentration (IC50) in the data set on HeLa [1] was 10 µM; in data set [5], 9.3 µM; in [6] it was above 10 µM; in data set [7], above 10 µM; in the data set on CaSki (Homo sapiens), 20 µM. Besides, the result in the data set with HeLa [4] was Active.
As to `O=C1/C(=C/c2ccc(Cl)c(Cl)c2)CN(C(=O)N[C@@H](Cc2ccc(O)cc2)C(=O)O)C/C1=C\c1ccc(Cl)c(Cl)c1`, the IC50 in the data set on HeLa [1] is 10 µM; in data set [5], 4.2 µM; in data set [6], 8.4 µM; in data set [7], above 10 µM; in the data set with CaSki (Homo sapiens) it was 10 µM. The result in the data set on HeLa [4] was Active.
For the molecule `O=C1/C(=C/c2ccc(Cl)c(Cl)c2)CN(C(=O)N[C@@H](Cc2ccccc2)C(=O)O)C/C1=C\c1ccc(Cl)c(Cl)c1`, the IC50 in the data set with HeLa [1] is 0.32 µM; in [5], 4.8 µM; in data set [6] it was 6.6 µM; in [7], 6.2 µM; in the data set with CaSki (Homo sapiens) it was 1.5 µM. Besides, the outcome in the data set on HeLa [4] was Active. The inhibition entry in [8] and in data set [9] was “inactive” throughout. Besides, the Activity result in the data set with SiHa is “Dose-dependent effect”; in the data set with ME-180 it was “Dose-dependent effect”; in data set [10] it was “Non-toxic”. The inhibition entry in the data set on HeLa [2] and in the data set with HeLa [3] was “Active” each time.
